Screening results as filed in PubChem BioAssay.
RAD52 inh = RAD52 (human) annealing inhibition; P43351; recombinant RAD52 DNA annealing, FRET fluorescence; inhibition, % at 18.7 µM; 360,000 compounds, 0.46% hits; AID 651710;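 active = every replicate showing at least 50% inhibition; inconclusive = mean inhibition at least 50% but not in every replicate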
AF4-AF9 inh = MLL-AF4/AF9 protein interaction inhibition; P42568; AlphaScreen, biotin-AF4 peptide binding to FLAG-AF9; inhibition, % at 10 µM; 350,000 compounds, 0.47% hits; AID 651704;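 active = every replicate reaching a set inhibition limit, whatever the replicate mean, cut at about 25% in these data; inconclusive = mean inhibition reaches that limit but some replicates miss it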;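 note: 0% = plate neutral control median and 100% = total signal loss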
S100A4 inh HTS = inhibitors of human S100A4 binding to myosin IIA peptide. P26447. S100A4/TAMRA-MyoIIA peptide fluorescence polarization. inhibition, % at 10.7 µM. 360,000 compounds, 0.14% hits. AID 652163;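 active = mean inhibition of at least 70% across replicates, with every replicate also reaching that level; inconclusive = mean inhibition reaches 70% but some replicates fall short; inactive = mean inhibition below 70%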
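Compound dosing: one dose per compound; test system: human S100A4 monomer with TAMRA-labelled myosin IIA peptide; probe or stimulus: TAMRA-labelled myosin IIA heavy-chain peptide probe, 5 nM; medium: HEPES buffer with Ca2+, pH 7.2; schedule: 5 min incubation before reading; benchmarks: neutral control DMSO, positive control TFP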
dFosB activator = mouse delta FosB homodimer activation; 340,000 compounds, 0.99% hits; purified delta FosB, TAMRA-CDK5 oligo fluorescence polarization; percent of positive-control signal above neutral wells; activation, % at 25 µM; AID 493131;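 active = mean activation above about 17%, with every replicate also reaching it, limit read from the data, passing the limit was not always enough; inconclusive = only one of the two conditions met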
RAD54 branch = RAD54 (human) branch migration inhibition; Q92698; RAD54 Holliday junction branch migration, FAM/BHQ fluorescence; inhibition, % at 10.4 µM; 360,000 compounds, 0.14% hits;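 active = mean normalized replicate activity at least 40 and at least half of replicates scoring 40 or more; inconclusive = only one of the two criteria met; inactive = mean below 40 and under half of replicates reaching 40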;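 note: 0% = median of neutral control wells and 100% = median of positive control wells; inhibitors cause a drop in the FAM fluorescence signal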
Target sequence (Q92698 whole entry, looked up): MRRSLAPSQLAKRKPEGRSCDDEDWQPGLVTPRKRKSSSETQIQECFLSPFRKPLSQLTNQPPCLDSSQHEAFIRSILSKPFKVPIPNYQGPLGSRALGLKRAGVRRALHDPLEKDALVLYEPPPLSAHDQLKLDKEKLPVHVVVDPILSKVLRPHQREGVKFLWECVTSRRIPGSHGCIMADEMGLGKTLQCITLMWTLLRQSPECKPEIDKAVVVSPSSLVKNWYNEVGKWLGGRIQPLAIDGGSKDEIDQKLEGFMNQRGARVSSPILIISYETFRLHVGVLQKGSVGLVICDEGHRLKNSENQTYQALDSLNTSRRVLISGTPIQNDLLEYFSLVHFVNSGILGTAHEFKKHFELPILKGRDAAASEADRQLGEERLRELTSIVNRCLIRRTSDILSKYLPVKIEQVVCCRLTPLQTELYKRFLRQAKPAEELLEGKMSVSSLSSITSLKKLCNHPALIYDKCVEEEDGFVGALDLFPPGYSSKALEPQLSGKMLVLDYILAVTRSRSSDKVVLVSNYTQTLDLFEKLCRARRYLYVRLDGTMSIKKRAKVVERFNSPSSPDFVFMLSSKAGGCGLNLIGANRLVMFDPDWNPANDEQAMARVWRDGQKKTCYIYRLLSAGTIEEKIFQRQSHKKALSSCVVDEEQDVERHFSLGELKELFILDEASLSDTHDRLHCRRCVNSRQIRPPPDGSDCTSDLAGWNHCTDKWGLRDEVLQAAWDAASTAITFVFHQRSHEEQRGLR
Active calls of the source: *; ? = inconclusive; · = not tested or not shown. Compounds with a hit are over-represented: about 1.5% of the library has one in this group of screens.

SMILES	RAD52 inh	AF4-AF9 inh	S100A4 inh HTS	dFosB activator	RAD54 branch
COc1cc(/C=N/N2CCN(c3ccccc3)CC2)cc(OC)c1OC(C)=O	-9	26*	0	-3	-1
CO[C@H]1CN(C)C(=O)c2ccc(NC(=O)C3CCC3)cc2OC[C@@H](C)N(CC2CCCCC2)C[C@@H]1C	-27	3	0	·	5
COc1ccc(C#Cc2ccc3c(c2)[C@@H]2[C@@H](CCN2C(=O)NC(C)C)[C@@H](CO)N3C)cc1	-11	5	-10	·	-10
COc1cc(Br)cc(/C=N/NC(=O)Cc2ccccc2)c1O	-3	79*	8	8	·
O=C(Nc1ccc(Cl)cc1)N[C@H]1CC[C@@H](CCNC(=O)c2cc(Cl)cc(Cl)c2)O[C@@H]1CO	23	-3	1	·	·
CC(=O)N1/C(=C/c2ccc(N(C)C)cc2)C(=O)c2ccccc21	-43	44*	-30	-4	·
Cc1ccnc(N/C=C(/NC(=O)c2ccccc2)C(=O)N/N=C\c2ccc(Cl)cc2)n1	-10	0	-12	19*	2
Cc1nc2ccccn2c1C(=O)N/N=C/c1ccccc1	14	1	-1	0	3
COc1cccc(NC(=O)Nc2ccc3c(c2)C(=O)N(C)C[C@@H](OC)[C@@H](C)CN(C)[C@H](C)CO3)c1	95*	0	1	·	14
COc1cccc2c(=O)n(CC(=O)Nc3ccccc3)ccc12	-12	48*	-10	-1	9
CS(=O)(=O)N1CC2(C1)[C@H](c1ccccc1)[C@@H](CO)N2Cc1ccccn1	-14	-2	49	·	·
O=C1NC(Cc2ccc(Cl)cc2)COCc2cnnn2CCC1c1ccccc1 (stereo unspecified)	15	7	90*	·	·
C[C@@H]1CN([C@@H](C)CO)C(=O)Cc2cc(NC(=O)Cn3cnnn3)ccc2O[C@@H]1CN(C)C(=O)NC1CCCCC1	-15	-1	-19	·	-4
Cc1noc(C)c1S(=O)(=O)Nc1cccc2c1O[C@@H](CN(C)S(=O)(=O)c1ccccc1)[C@@H](C)CN([C@@H](C)CO)C2=O	-35	-14	-9	·	5
[N-]=[N+]=NCc1ccccc1C[C@@]1(C(=O)NCC(O)CO)N=C(c2ccc(OCCCO)cc2)O[C@@H]1c1ccccc1 (stereo partly specified)	13	1	-7	·	-7
CC(C)C#Cc1cnc2c(c1)C(=O)N([C@H](C)CO)C[C@H](C)[C@H](CN(C)C(=O)Nc1ccc(F)cc1)O2	12	3	78*	·	-3
CCN(Cc1ccccc1)c1cc2c(c3c1ccn3C)C1CCC2C1 (stereo unspecified)	-4	25*	-8	·	-3
O=C(Nc1ccc(C(F)(F)F)cc1)N[C@H]1C=C[C@@H](CC(=O)N2CCCCC2)O[C@@H]1CO	10	2	128*	·	-11
O=S(=O)(c1ccc(F)cc1)N1CCCCN2[C@H](CO)[C@H](c3ccc(C#CC4CCCC4)cc3)[C@H]2C1	58*	6	22	·	-3
CN1CCN(C2Cc3ccccc3Sc3cc(C(F)(F)F)ccc32)CC1 (stereo unspecified)	36	26*	-2	·	·
COc1ccc(CN(C)C[C@H]2OCCCC[C@@H](C)Oc3ccc(NC(=O)Nc4ccc5c(c4)OCO5)cc3C(=O)N([C@@H](C)CO)C[C@H]2C)cc1	22	32*	-5	·	-5
CNC[C@H]1Oc2ccc(NC(=O)Cn3cnnn3)cc2CC(=O)N([C@@H](C)CO)C[C@@H]1C	-18	-2	-7	·	-8
Cc1ccc(C(=O)Nc2cnc3ccccn3c2=O)cc1	·	·	·	-1	-2
O=C(c1ccc2c(c1)OCO2)N1C[C@H]2[C@@H](c3ccccc31)[C@@H](CO)N2Cc1ccccc1Cl	-32	2	0	·	-12
COc1cc(C=c2c3ccccc3n3c2cc(-c2ccccc2)[n+]3C)cc(OC)c1OC	-5	29*	-72	-6	·
C[C@@H]1CN([C@H](C)CO)C(=O)Cc2cc(NC(=O)Nc3cccc4ccccc34)ccc2O[C@@H]1CN(C)CC1CC1	16	2	3	·	-7
O=C(C1CC1)N1C[C@H]2[C@@H](c3ccccc31)[C@H](CO)N2Cc1ccccc1Cl	5	-4	6	·	10
Nc1nc(SCC(=O)Nc2ccc([N+](=O)[O-])cc2)[nH]c(=O)c1NC(=O)c1ccc(Br)cc1	-12	-1	-2	50*	-3
O=C1Nc2ccccc2/C1=C/C(=O)c1cccs1	·	·	·	-13	2
Cc1ccc(S(=O)(=O)N[C@H]2C=C[C@@H](CC(=O)O)O[C@@H]2CO)cc1	16	-3	3	·	4
